The list is not random: actives were taken first. Their share in the collection is about 1.2%.
ARFGAP1 inh = rat ARFGAP1 inhibition | Q62848 | Arfgap1-stimulated ARF1 GTP hydrolysis, GDP FP detection | inhibition, % at 16.5 µM | 0.26% of 360,000 active;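 active = inhibition above a per-plate limit, mean inhibition of low control wells plus 3 SD, cut at about 25% in these data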
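Material: truncated rat Arfgap1 GAP domain; Incubation: compound-enzyme preincubation 20 min, reaction 120 min, detection 60 min, 25 °C; Read-out: percent inhibition of Arfgap1-stimulated GTP hydrolysis; Technique: FP, GDP Alexa 633 tracer displaced from anti-GDP antibody, 620/688 nm; Controls: No-Arfgap1 wells (100%) versus DMSO full-reaction wells (0%); Replication: single well per compound.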
CTSL1 counter = blocks F. hepatica cathepsin L1 in PFM18AAP counter-screen | recombinant F. hepatica cathepsin L1, Z-Leu-Arg-MCA fluorescence | inhibition, % at 5.96 µM | 0.49% of 300,000 active;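 active = inhibition above the mean of all tested compounds plus 3 SD, set per screening campaign, cut at about 17% in these data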
NPR2 activator = GC-B (human) receptor activation | HEK293-GC-B cells, CNP EC30, cGMP TR-FRET; 0% at EC30 CNP, 100% saturating CNP | activation, % at 10 µM | 0.11% of 370,000 active;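 active = activation at 10 µM reaching about 35% in either raw or pattern-adjusted values, limit read from the data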
core dimer inh = blocks dimerization of HCV core protein. TR-FRET GST/Flag-core106 dimerization, 1536-well. inhibition, % at 5 µM. 0.33% of 300,000 active;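 active = inhibition above the mean of all tested compounds plus 3 SD, set per screening campaign, cut at about 45% in these data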
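Test system: GST/Flag-tagged HCV core106 proteins; Medium: KF-containing HEPES buffer, pH 7.45, DTT, CHAPS, BSA; Times: compound-protein-antibody incubation 4 h at 22.5 °C; Detection: TR-FRET 671 and 617 nm emission; Benchmarks: wells lacking GST-core106 and wells with excess unlabelled core106.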
ASAP1 inh = ASAP1 ArfGAP inhibition; ASAP1-stimulated ARF1 GTP hydrolysis, GDP FP detection; inhibition, % at 16.5 µM; 0.19% of 360,000 active; AID 624377; in the data active = inhibition above about 25%
GC-A act = GC-A (human) enzyme activation | P16066 | HEK293 GC-A cells, cGMP TR-FRET, EC30 ANP; 0% at EC30 ANP, 100% saturating ANP | activation, % at 10 µM | 0.14% of 370,000 active; in the data active = activation above about 40%
Of the large screens only hits and unclear results are named; the others gave an inactive call.

O=C(CCc1nnc(Cc2ccc3c(c2)OCO3)o1)NCc1nc2ccccc2s1	none (no result: CTSL1 counter, core dimer inh)
O=C(O)C(=Cc1ccccc1)Cc1ccccc1	none (no result: CTSL1 counter, core dimer inh)
COc1ccc(C(=O)N(C)[C@H]2C[C@H]3c4[nH]c5ccccc5c4CCN3C[C@H]2[C@H](C)O)cc1	none (no result: CTSL1 counter, core dimer inh)
COc1ccc(Cl)cc1C(=O)NC(=S)Nc1cc(-c2nc3ccccc3[nH]2)ccc1C	core dimer inh 47
COc1cc(-c2nc3cnccn3c2Nc2ccc(C(C)C)cc2)ccc1O	GC-A act 55
NC(=S)N/N=C/c1c(O)ccc2ccccc12	none
Cc1cccc(C(=O)N=c2c(C#N)cc3c(=O)n4cccc(C)c4nc3n2Cc2ccco2)c1	core dimer inh 59.7
Cc1ccc(CN2C(=O)C3CCCN3c3ccc(S(=O)(=O)N4CCOCC4)cc32)cc1 (stereo not given)	core dimer inh 47.7 (no result: ARFGAP1 inh, NPR2 activator, ASAP1 inh, GC-A act)
CN(C)CCCN(C(=O)CCS(=O)(=O)c1ccccc1)c1nc2cc3c(cc2s1)OCO3	CTSL1 counter 29.4
Cc1ccc2sc(N(CCCN(C)C)C(=O)CCS(=O)(=O)c3ccccc3)nc2c1C	CTSL1 counter 40.2
O=C(NCC1CCCO1)c1cccc(NC(=O)c2ccc(Br)cc2)c1 (stereo not given)	none
O=C(c1cnn2c(C(F)F)cc(-c3ccccc3)nc12)N1CCOCC1	none
O=C(CNC(=O)c1ccco1)OCN1C(=O)c2ccccc2C1=O	CTSL1 counter 28.2
N#Cc1ccc(NC(=O)COC(=O)CSc2nnc(-c3ccc(Cl)cc3)o2)cc1	GC-A act 62.3
Nc1c(S(=O)(=O)c2cccc(Cl)c2)c2nc3ccccc3nc2n1/N=C/c1ccc(O)c(O)c1	core dimer inh 70.6 (no result: ARFGAP1 inh, NPR2 activator, ASAP1 inh, GC-A act)
COc1ccc(COc2cc(-c3cccc(OC)c3)nc3ccc(NC(=O)c4ccc(OC)cc4)cc23)cc1	none
COc1ccc(Oc2cc(C)nc(Cl)n2)nn1	none
Oc1ccc(C2N=C(c3ccccc3)NC(c3ccccc3)=N2)cc1	NPR2 activator 34
COc1ccc(CCn2c(C)cc(C(=O)COC(=O)c3ccc(NC(=O)CC#N)cc3)c2C)cc1	core dimer inh 49.6 (no result: ARFGAP1 inh, NPR2 activator, ASAP1 inh, GC-A act)
CCN(CC)S(=O)(=O)c1ccc(OC)c(NC(=O)Cc2cccs2)c1	core dimer inh 49.8
COC(=O)c1ccc(NC(=O)Cn2nc(C)c3ccccc3c2=O)cc1	none
Cc1cccc(NC(=O)COC(=O)CNC(=O)C2CCCCC2)c1	CTSL1 counter 25
O=C(N/N=C/c1ccc(F)cc1)c1cc(-c2ccco2)nc2ccccc12	core dimer inh 69
CS(=O)(=O)N(CC(=O)NCCSCc1ccccc1Cl)c1ccc(F)cc1	none
CCCCC(=O)NC(=O)NC(c1ccccc1)c1ccccc1	CTSL1 counter 33
COc1ccc2[nH]c(=O)c(C(c3nnnn3C3CCCCC3)N3CCN(C)CC3)cc2c1 (stereo not given)	none
CCN(CC(=O)NC(C)(C)C)C(=O)COc1c(Cl)cc(Cl)c2ccc(C)nc12	none
O=C(NCC1CCCO1)c1cc(S(=O)(=O)N2CCOCC2)c(Cl)cc1Cl (stereo not given)	none (no result: CTSL1 counter, core dimer inh)
Cc1ccc(NC(=O)CCCN2C(=O)/C(=C/C=C/c3ccccc3)SC2=S)cc1	core dimer inh 57
CCn1c(SCC(=O)NC(=O)NCc2ccco2)nc2sc(C)c(C)c2c1=O	core dimer inh 51
O=C(Nc1ccc(NC(=S)NC(=O)C(c2ccccc2)c2ccccc2)cc1)c1ccccc1	core dimer inh 57
Cc1cccc(/N=C/c2nc(-c3ccccc3Br)oc2O)n1	CTSL1 counter 67
COCCn1c(=S)[nH]c2cc(OC)c(OC)cc2c1=O	none
Cc1ccc(N2C(=O)C3CC(c4ccccc4)=C4C5C=CC(C6C(=O)N(c7ccc(C)cc7C)C(=O)C56)C4C3C2=O)c(C)c1 (stereo not given)	core dimer inh 52.3 (no result: ARFGAP1 inh, NPR2 activator, ASAP1 inh, GC-A act)
CCN(Cc1nc2cc(Cl)ccc2c(=O)[nH]1)C(=O)CN1C(=O)NC2(CCCCC2C)C1=O (stereo not given)	none (no result: CTSL1 counter, core dimer inh)
Cc1cccc(NC(=O)c2ccc(OCC3CCCO3)cc2)c1C (stereo not given)	none

Compound activity as filed in PubChem BioAssay.
